# Tests used:
# [1] = biological target: T1, Enoyl-[acyl-carrier-protein] reductase [NADH] (Mycobacterium tuberculosis, UniProt P9WGR1); test: Inhibition of wild type Mycobacterium tuberculosis inhA
# T1 sequence (P9WGR1 whole entry): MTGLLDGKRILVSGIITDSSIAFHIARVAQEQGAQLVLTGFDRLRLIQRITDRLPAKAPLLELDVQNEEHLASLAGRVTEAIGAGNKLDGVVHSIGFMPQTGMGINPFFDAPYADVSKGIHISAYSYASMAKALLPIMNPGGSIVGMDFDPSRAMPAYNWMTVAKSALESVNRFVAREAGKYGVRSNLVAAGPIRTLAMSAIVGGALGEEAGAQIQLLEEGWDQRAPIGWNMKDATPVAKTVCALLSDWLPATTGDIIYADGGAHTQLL
# [2] = biological target: T1, Enoyl-[acyl-carrier-protein] reductase [NADH]; test: Inhibition of Mycobacterium tuberculosis full length inhA expressed in Escherichia coli BL21 preincubated for 15 mins by fluorescence based assay in presence of NADH
# [3] = system: Mycobacterium tuberculosis; test: Antimycobacterial activity against Mycobacterium tuberculosis H37Rv ATCC 27294 assessed as parasite growth inhibition after 7 days by Alamar Blue assay; assay type: functional; details: H37Rv ATCC 27294, 168 h
# [4] = Aqueous solubility of the compound; assay type: physicochemical; details: buffer
# [5] = biological target: T2, Enoyl-[acyl-carrier-protein] reductase [NADH] (Mycobacterium tuberculosis) (UniProt P9WGR1); details: 50 uM
# T2 sequence (whole entry): T1 sequence (P9WGR1 whole entry)
# [6] = biological target: T2, Enoyl-[acyl-carrier-protein] reductase [NADH] (Mycobacterium tuberculosis)
# [7] = biological target: T2, Enoyl-[acyl-carrier-protein] reductase [NADH] (Mycobacterium tuberculosis); details: 50 uM; remark: listed apart in the source
# Cytochrome P450 3A4 = Cytochrome P450 3A4 (Homo sapiens, UniProt P08684); test: Inhibition of CYP3A4 (unknown origin); assay type: ADME
# [8] = Cytotoxicity against human A549 cells assessed as growth inhibition after 7 days by Alamar Blue assay; assay type: cell-based; details: read-out: MIC
# [9] = biological target: T2, Enoyl-[acyl-carrier-protein] reductase [NADH] (Mycobacterium tuberculosis); remark: listed apart in the source
# [10] = biological target: T1, Enoyl-[acyl-carrier-protein] reductase [NADH]; test: Binding affinity to Mycobacterium tuberculosis NAD+-bound form of full length inhA (1 to 255) by isothermal titration calorimetry assay
# Procedure, shortened: (§1)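 InhA titrated with compound by isothermal titration calorimetry, either as apo enzyme or pre-bound to NADH or NAD+ cofactor. No enoyl-ACP substrate was present. ITC data were used mainly to derive Kd and binding stoichiometry.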
# [11] = Fraction unbound in plasma (unknown origin); assay type: ADME, cell-free
# [12] = biological target: T2, Enoyl-[acyl-carrier-protein] reductase [NADH] (Mycobacterium tuberculosis); remark: listed apart in the source
# [13] = biological target: T1, Enoyl-[acyl-carrier-protein] reductase [NADH]; test: Binding affinity to Mycobacterium tuberculosis NADH-bound form full length inhA (1 to 255) by isothermal titration calorimetry assay; procedure, shortened: as §1
# [14] = biological target: T1, Enoyl-[acyl-carrier-protein] reductase [NADH]; test: Binding affinity to Mycobacterium tuberculosis NADH-bound form of full length inhA (1 to 255) by SPR assay
# [15] = biological target: T3, Adenosine receptor A1 (Homo sapiens) (UniProt P30542); test: Inhibition of adenosine A1 receptor (unknown origin) at 30 uM
# T3 sequence (whole entry): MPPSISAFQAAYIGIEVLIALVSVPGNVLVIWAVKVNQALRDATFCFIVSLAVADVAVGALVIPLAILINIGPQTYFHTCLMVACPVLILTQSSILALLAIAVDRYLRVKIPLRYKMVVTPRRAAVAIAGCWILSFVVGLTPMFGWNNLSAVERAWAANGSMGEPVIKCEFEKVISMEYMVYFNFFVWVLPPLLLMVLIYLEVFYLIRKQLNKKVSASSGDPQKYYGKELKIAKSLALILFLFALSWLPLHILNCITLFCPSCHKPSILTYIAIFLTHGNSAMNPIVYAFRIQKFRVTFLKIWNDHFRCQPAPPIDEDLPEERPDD
# Homo sapiens = species on record: Homo sapiens; test: Inhibition of angiotensin receptor (unknown origin) at 30 uM
# [16] = biological target: T4, Adenosine receptor A3 (Homo sapiens) (UniProt P0DMS8); test: Inhibition of adenosine A3 receptor (unknown origin) at 30 uM
# T4 sequence (whole entry): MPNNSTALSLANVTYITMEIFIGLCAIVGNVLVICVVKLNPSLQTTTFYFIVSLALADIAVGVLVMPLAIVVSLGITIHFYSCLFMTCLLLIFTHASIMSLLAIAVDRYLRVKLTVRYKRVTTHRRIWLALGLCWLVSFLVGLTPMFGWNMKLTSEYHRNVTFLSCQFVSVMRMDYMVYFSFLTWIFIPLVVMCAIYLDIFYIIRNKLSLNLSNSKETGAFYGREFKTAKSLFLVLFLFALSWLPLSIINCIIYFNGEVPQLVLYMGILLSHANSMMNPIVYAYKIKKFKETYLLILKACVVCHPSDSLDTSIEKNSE
# Phosphodiesterase 4 = Phosphodiesterase 4 (Homo sapiens, UniProt P27815+Q08499+Q07343+Q08493); test: Inhibition of PDE4 (unknown origin); assay type: protein assay
# [17] = biological target: 5-hydroxytryptamine receptor 2B (Homo sapiens, UniProt P41595); test: Inhibition of 5HT2B receptor (unknown origin)
# Adenosine receptor A1 = biological target: T5, Adenosine receptor A1 (Homo sapiens, UniProt P30542); test: Inhibition of adenosine A1 receptor (unknown origin)
# T5 sequence (P30542 whole entry): T3 sequence (whole entry)
# [18] = system: Mycobacterium tuberculosis; test: Antitubercular activity against Mycobacterium tuberculosis; assay type: functional
# Sequence of Cytochrome P450 3A4 (P08684 whole entry): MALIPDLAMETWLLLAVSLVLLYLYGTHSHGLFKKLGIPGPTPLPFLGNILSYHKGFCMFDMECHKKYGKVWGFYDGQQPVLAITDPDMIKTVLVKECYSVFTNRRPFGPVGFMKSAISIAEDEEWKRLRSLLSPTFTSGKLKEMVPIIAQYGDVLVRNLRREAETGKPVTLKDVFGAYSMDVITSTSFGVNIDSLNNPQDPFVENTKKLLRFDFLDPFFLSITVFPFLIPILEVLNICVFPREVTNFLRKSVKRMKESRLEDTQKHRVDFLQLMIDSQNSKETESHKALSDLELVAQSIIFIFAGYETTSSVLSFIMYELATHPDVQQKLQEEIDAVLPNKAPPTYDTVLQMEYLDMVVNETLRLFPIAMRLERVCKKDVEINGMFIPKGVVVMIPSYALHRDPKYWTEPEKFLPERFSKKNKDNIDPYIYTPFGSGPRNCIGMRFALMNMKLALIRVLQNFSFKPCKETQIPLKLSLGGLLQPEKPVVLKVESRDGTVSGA
# Sequence of 5-hydroxytryptamine receptor 2B (P41595 whole entry): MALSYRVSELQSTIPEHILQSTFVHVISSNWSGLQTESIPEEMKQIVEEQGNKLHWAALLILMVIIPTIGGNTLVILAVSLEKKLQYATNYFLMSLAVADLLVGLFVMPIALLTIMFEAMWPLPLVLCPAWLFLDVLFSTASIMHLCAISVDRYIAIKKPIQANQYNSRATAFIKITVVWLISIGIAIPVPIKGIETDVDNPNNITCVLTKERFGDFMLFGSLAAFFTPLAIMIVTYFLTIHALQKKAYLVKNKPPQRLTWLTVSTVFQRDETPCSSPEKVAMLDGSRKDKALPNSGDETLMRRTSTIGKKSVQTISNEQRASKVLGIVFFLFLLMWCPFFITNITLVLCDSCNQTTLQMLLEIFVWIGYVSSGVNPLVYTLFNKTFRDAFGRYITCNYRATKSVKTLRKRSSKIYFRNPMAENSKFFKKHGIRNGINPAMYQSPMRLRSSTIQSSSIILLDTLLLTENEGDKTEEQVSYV
smiles,measurement,setting,value
CCCCCCc1ccc(Oc2ccccc2C)c(O)c1,IC50,[1],22 nM
O=C1CC(c2nc3ccccc3n2Cc2ccccc2)CN1C1CCCCC1 (configuration not stated),IC50,[2],1000 nM
same,MIC,[3],> 64 µM
COC(=O)c1cnc2ccc(C#N)cc2c1NCCCc1ccccc1,IC50,[2],20 nM
same,MIC,[3],> 64 µM
Cc1csc([C@](C)(O)c2nnc(Nc3ccn(Cc4c(F)cccc4F)n3)s2)n1,solubility,[4],208 µM
same,ΔTm,[5],69.3 °C
same,Tm,[6],56.5 °C
same,IC50,[2],3 nM
same,ΔTm,[7],55 °C
same,IC50,Cytochrome P450 3A4,1.9 µM
same,MCC at 168 h,[8],78 µM
same,Tm,[9],55.2 °C
same,Kd,[10],9.3 µM
same,fraction unbound,[11],0.034
same,Tm,[12],54.2 °C
same,Kd,[13],13.7 nM
same,MIC,[3],0.19 µM
same,Kd,[14],11.5 nM
Cc1csc(C(C)(O)c2nnc(Nc3cc(C4CC4)n(Cc4c(F)cccc4F)n3)s2)n1 (racemic),IC50,[2],970 nM
same,MIC,[3],> 12.5 µM
Cc1csc(C(C)(O)c2nnc(NCC3CN(Cc4c(F)cccc4F)C(=O)O3)s2)n1 (racemic),IC50,[2],400 nM
same,MIC,[3],> 100 µM
Cc1csc(C(C)(O)c2nnc(NC(=O)c3ccn(Cc4c(F)cccc4F)n3)s2)n1 (racemic),IC50,[2],34000 nM
same,MIC,[3],> 100 µM
Cc1csc(C(C)(O)c2nnc(Nc3ccn(Cc4c(F)cccc4F)n3)s2)n1 (racemic),IC50,[2],4 nM
same,MIC,[3],0.5 µM
Cc1csc(C(C)(O)c2nnc(Nc3cnn(Cc4c(F)cccc4F)c3)s2)n1 (racemic),IC50,[2],234 nM
same,MIC,[3],7.5 µM
Cc1csc(C(C)(O)c2nnc(Nc3ncn(Cc4c(F)cccc4F)n3)s2)n1 (racemic),solubility,[4],69 µM
same,inhibition,[15],63%
same,IC50,[2],30 nM
same,IC50,Cytochrome P450 3A4,48 µM
same,MCC at 168 h,[8],> 100 µM
same,fraction unbound,[11],0.143
same,inhibition,Homo sapiens,69%
same,MIC,[3],0.391 µM
same,inhibition,[16],70%
Cc1csc(C(C)(O)c2nnc(NC(=O)Cc3c(F)cccc3F)s2)n1 (racemic),solubility,[4],26 µM
same,IC50,[2],200 nM
same,IC50,Cytochrome P450 3A4,> 50 µM
same,IC50,Phosphodiesterase 4,23 µM
same,MCC at 168 h,[8],> 100 µM
same,fraction unbound,[11],0.019
same,IC50,[17],64 µM
same,IC50,Adenosine receptor A1,21 µM
same,MIC,[3],3.75 µM
Cc1csc(C(C)(O)c2nnc(Nc3cccc(Cc4c(F)cccc4F)n3)s2)n1 (racemic),IC50,[2],< 2 nM
same,MIC,[3],3.13 µM
Cc1csc(C(C)(O)c2nnc(Nc3nccc(Cc4c(F)cccc4F)n3)s2)n1 (racemic),IC50,[2],< 2 nM
same,MIC,[3],12.5 µM
NNC(=O)c1ccncc1 [ISONIAZID],MIC,[18],0.05 µM
same,MIC,[3],0.03 µg/mL
COc1c(N2C[C@@H]3CCCN[C@@H]3C2)c(F)cc2c(=O)c(C(=O)O)cn(C3CC3)c12 [MOXIFLOXACIN],MIC,[3],0.12 µg/mL
CC/C(C)=C1\OC(=O)[C@H](C)[C@H](O)[C@H](Cc2cccnc2)NC(=O)[C@@H](NC(=O)c2ncccc2O)[C@@H](C)OC1=O [PYRIDOMYCIN],MIC,[18],0.57 µM
CO[C@H]1/C=C/O[C@@]2(C)Oc3c(C)c(O)c4c(O)c(c(/C=N/N5CCN(C)CC5)c(O)c4c3C2=O)NC(=O)/C(C)=C\C=C\[C@H](C)[C@H](O)[C@@H](C)[C@@H](O)[C@@H](C)[C@H](OC(C)=O)[C@@H]1C [RIFAMPIN],MIC,[3],0.007 µg/mL
Oc1cc(Cl)ccc1Oc1ccc(Cl)cc1Cl [TRICLOSAN],MIC,[18],64 µM
